Laboratory results published in ChEMBL document CHEMBL1134553 (J Med Chem, 2001).

Columns and labels:
[1] = target: T1, Sodium-dependent serotonin transporter (Homo sapiens, UniProt P31645); assay: Inhibition of [3H]citalopram binding to the serotonin transporter in rhesus (Macaca mulatta) or cynomolgus monkey (Macaca fascicularis) caudate-putamen.; format: tissue-based, Cercopithecidae; details: target entry is the homologue from another species
Procedure, shortened: (§1)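 Caudate-putamen membranes homogenised in ice-cold 50 mM Tris·HCl (pH 7.4), spun at 38000g for 20 min, washed twice. Assay at 4 mg original wet tissue/mL with 1 nM [3H]citalopram in 50 mM Tris·HCl pH 7.4 plus 100 mM NaCl. Incubated 2 h at 0-4 °C, then filtered on polyethyleneimine-soaked GF/B and counted by scintillation. Nonspecific binding defined with 10 µM fluoxetine. IC50 by EBDA; triplicates, 2-3 brains.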

[2] = target: Monoamine transporters; serotonin & dopamine (Homo sapiens) (UniProt P31645+Q01959); assay: SERT/DAT ratio of the compound; format: protein assay
Monoamine transporters; serotonin & dopamine (Homo sapiens), sequence (P31645 whole entry, looked up): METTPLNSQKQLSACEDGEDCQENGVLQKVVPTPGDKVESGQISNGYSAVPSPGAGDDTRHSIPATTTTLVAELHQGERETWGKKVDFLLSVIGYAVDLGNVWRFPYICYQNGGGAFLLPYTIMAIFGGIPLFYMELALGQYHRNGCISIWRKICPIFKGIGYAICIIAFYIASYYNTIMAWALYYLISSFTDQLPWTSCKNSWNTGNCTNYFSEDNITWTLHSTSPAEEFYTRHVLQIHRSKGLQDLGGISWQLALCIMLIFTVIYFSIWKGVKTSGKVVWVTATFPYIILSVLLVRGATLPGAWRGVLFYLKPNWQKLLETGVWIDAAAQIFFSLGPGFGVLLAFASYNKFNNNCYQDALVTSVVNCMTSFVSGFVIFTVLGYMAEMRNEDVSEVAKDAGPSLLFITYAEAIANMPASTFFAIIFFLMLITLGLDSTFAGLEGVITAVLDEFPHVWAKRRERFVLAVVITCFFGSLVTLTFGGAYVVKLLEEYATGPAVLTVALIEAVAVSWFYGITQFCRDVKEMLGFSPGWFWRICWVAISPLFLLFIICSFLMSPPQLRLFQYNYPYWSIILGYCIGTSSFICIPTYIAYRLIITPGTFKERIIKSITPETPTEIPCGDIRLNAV
Monoamine transporters; serotonin & dopamine (Homo sapiens), sequence (Q01959 whole entry, looked up): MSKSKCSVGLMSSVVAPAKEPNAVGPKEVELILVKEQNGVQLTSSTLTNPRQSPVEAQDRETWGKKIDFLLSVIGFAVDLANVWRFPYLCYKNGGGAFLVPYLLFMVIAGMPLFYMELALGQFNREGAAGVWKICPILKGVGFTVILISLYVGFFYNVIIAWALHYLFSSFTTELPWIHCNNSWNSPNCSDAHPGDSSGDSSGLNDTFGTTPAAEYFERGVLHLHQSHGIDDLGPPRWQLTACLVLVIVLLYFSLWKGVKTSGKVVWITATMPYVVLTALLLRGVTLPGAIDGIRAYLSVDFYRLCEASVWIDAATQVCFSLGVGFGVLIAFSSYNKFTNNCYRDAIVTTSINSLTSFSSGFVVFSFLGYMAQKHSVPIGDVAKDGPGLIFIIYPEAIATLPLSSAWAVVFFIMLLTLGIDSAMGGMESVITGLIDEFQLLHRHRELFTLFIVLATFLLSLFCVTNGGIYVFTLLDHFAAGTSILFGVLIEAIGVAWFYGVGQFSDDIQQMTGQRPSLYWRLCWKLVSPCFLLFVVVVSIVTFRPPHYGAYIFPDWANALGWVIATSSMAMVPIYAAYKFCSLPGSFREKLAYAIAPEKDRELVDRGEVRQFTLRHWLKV

[3] = target: T1, Sodium-dependent serotonin transporter; assay: Inhibition of [3H]-citalopram binding to the serotonin transporter in rhesus (Macaca mulatta) or cynomolgus monkey (Macaca fascicularis) caudate-putamen.; format: tissue-based, Cercopithecidae; procedure, shortened: as §1

T1 sequence (P31645 whole entry): as the sequence (P31645 whole entry, looked up) above

| SMILES | IC50 [1] | Ratio [2] | IC50 [3] |
| --- | --- | --- | --- |
| COC(=O)C1C(c2ccccc2)CC2[C@@H](O)CC1N2C (stereo in doubt; 14d) [listing 1 of 2 here] | 88000 nM | – | – |
| COC(=O)C1C(c2ccccc2)CC2[C@@H](O)CC1N2C (stereo in doubt; 17d) [listing 1 of 2 here] | > 10000 nM | – | – |
| COC(=O)[C@H]1C2C(=O)CC(C[C@H]1c1ccc(Cl)c(Cl)c1)N2C (some centres not stated) | 7040 nM | – | – |
| COC(=O)C1C(c2ccc(Cl)c(Cl)c2)CC2C[C@@H](O)C1N2C (stereo in doubt; 18a) [listing 1 of 2 here] | – | 1170 | – |
| COC(=O)C1=C(c2ccc(Cl)c(Cl)c2)CC2CCC1N2C (configuration not stated) | – | 747 | – |
| COC(=O)C1C(c2ccc3ccccc3c2)CC2C[C@@H](O)C1N2C (stereo in doubt; 15b) [listing 1 of 2 here] | 5.57 nM | – | – |
| COC(=O)[C@H]1C(c2ccc(Cl)c(Cl)c2)CC2C[C@@H](O)[C@H]1N2C (stereo in doubt; (1R)-18a) [listing 1 of 2 here] | – | 11 | – |
| COC(=O)C1C(c2ccc3ccccc3c2)CC2C[C@@H](O)C1N2C (stereo in doubt; 18b) [listing 1 of 2 here] | – | 34 | – |
| COC(=O)C1C(c2ccccc2)CC2[C@@H](O)CC1N2C (stereo in doubt; 34) | > 20000 nM | – | – |
| COC(=O)C1=C(c2ccc(Cl)c(Cl)c2)CC2C[C@@H](O)C1N2C (some centres not stated) | > 6000 nM | > 300 | – |
| COC(=O)C1=C(c2ccc3ccccc3c2)CC2C[C@@H](O)C1N2C (some centres not stated) | 677 nM | 15 | – |
| COC(=O)C1=C(c2ccc(F)cc2)CC2[C@@H](O)CC1N2C (some centres not stated) | > 20000 nM | 1 | – |
| COC(=O)C1=C(c2ccc(F)cc2)CC2CCC1N2C (configuration not stated) | – | 20 | – |
| COC(=O)[C@H]1C(c2ccc(Cl)c(Cl)c2)CC2C[C@@H](O)[C@H]1N2C (stereo in doubt; (1R)-15a) [listing 1 of 2 here] | – | 0.05 | – |
| COC(=O)C1=C(c2ccc3ccccc3c2)CC2CCC1N2C (configuration not stated) | – | 37 | – |
| COC(=O)C1C(c2ccccc2)CC2C[C@@H](O)C1N2C (stereo in doubt; 18d) [listing 1 of 2 here] | > 100000 nM | – | – |
| COC(=O)C1C(c2ccc(Cl)c(Cl)c2)C[C@H]2C[C@@H](O)C1N2C (some centres not stated) | 15 nM | 50 | – |
| COC(=O)C1C(c2ccccc2)CC2[C@@H](O)CC1N2C (stereo in doubt; 17d) [listing 2 of 2 here] | – | > 3 | – |
| COC(=O)C1C(c2ccc(F)cc2)CC2C[C@@H](O)C1N2C (stereo in doubt; 18c) [listing 1 of 2 here] | > 20000 nM | – | – |
| COC(=O)C1C(c2ccc(Cl)c(Cl)c2)CC2C[C@@H](O)C1N2C (stereo in doubt; 15a) [listing 1 of 2 here] | 27.7 nM | – | – |
| COC(=O)C1C(c2ccccc2)CC2C[C@@H](O)C1N2C (stereo in doubt; 18d) [listing 2 of 2 here] | – | > 190 | – |
| COC(=O)C1C(c2ccc3ccccc3c2)CC2[C@@H](O)CC1N2C (stereo in doubt; 17b) [listing 1 of 2 here] | 180 nM | – | – |

| SMILES | IC50 [1] | Ratio [2] | IC50 [3] |
| --- | --- | --- | --- |
| COC(=O)C1C(c2ccc(F)cc2)CC2[C@@H](O)CC1N2C (stereo in doubt; 17c) [listing 1 of 2 here] | – | 8 | – |
| COC(=O)C1=C(c2ccc3ccccc3c2)CC2[C@@H](O)CC1N2C (some centres not stated) | 260 nM | 1 | – |
| COC(=O)C1C(c2ccc3ccccc3c2)CC2CCC1N2C (stereo in doubt; 16b) | – | 10 | – |
| COC(=O)C1C(c2ccccc2)CC2C[C@@H](O)C1N2C (stereo in doubt; 15d) [listing 1 of 2 here] | > 10000 nM | – | – |
| COC(=O)C1=C(c2ccc(Cl)c(Cl)c2)C[C@H]2C[C@@H](O)C1N2C | 5370 nM | – | – |
| COC(=O)C1C(c2ccc3ccccc3c2)CC2[C@@H](O)CC1N2C (stereo in doubt; 14b) [listing 1 of 2 here] | 34.2 nM | – | – |
| COC(=O)C1C(c2ccc(Cl)c(Cl)c2)CC2CCC1N2C (stereo in doubt; 16a) | – | 73 | – |
| COC(=O)C1C(c2ccc(Cl)c(Cl)c2)CC2C[C@@H](O)C1N2C (stereo in doubt; 33) | 533 nM | – | – |
| COC(=O)[C@H]1C(c2ccc(Cl)c(Cl)c2)CC2C[C@@H](O)[C@H]1N2C (stereo in doubt; (1R)-15a) [listing 2 of 2 here] | 139 nM | – | – |
| COC(=O)[C@H]1C(c2ccc(Cl)c(Cl)c2)CC2C[C@@H](O)[C@H]1N2C (stereo in doubt; (1R)-18a) [listing 2 of 2 here] | 5300 nM | – | – |
| COC(=O)C1=C(c2ccccc2)CC2[C@@H](O)CC1N2C (some centres not stated) | > 100000 nM | 1 | – |
| COC(=O)C1C(c2ccc(Cl)c(Cl)c2)CC2CCC1N2C (stereo in doubt; 13a) | – | 2 | – |
| COC(=O)C1C(c2ccc(Cl)c(Cl)c2)CC2[C@@H](O)CC1N2C (stereo in doubt; 14a) [listing 1 of 2 here] | – | 55 | – |
| COC(=O)C1C(c2ccc(F)cc2)CC2C[C@@H](O)C1N2C (stereo in doubt; 15c) [listing 1 of 2 here] | – | > 80 | – |
| COC(=O)C1=C(c2ccccc2)CC2CCC1N2C (configuration not stated) | 28600 nM | 11 | – |
| COC(=O)C1C(c2ccc(F)cc2)CC2C[C@@H](O)C1N2C (stereo in doubt; 18c) [listing 2 of 2 here] | – | > 120 | – |
| COC(=O)C1C(c2ccc3ccccc3c2)CC2C[C@@H](O)C1N2C (stereo in doubt; 18b) [listing 2 of 2 here] | 94 nM | – | – |
| COC(=O)C1C(c2ccc3ccccc3c2)CC2C[C@@H](O)C1N2C (stereo in doubt; 15b) [listing 2 of 2 here] | – | 4 | – |
| COC(=O)C1C(c2ccc(Cl)c(Cl)c2)CC2C[C@@H](O)C1N2C (stereo in doubt; 15a) [listing 2 of 2 here] | – | 20 | – |
| COC(=O)C1C(c2ccc3ccccc3c2)CC2[C@@H](O)CC1N2C (stereo in doubt; 17b) [listing 2 of 2 here] | – | 6 | – |
| COC(=O)C1C(OC(c2ccc(F)cc2)c2ccc(F)cc2)CC2[C@@H](O)CC1N2C (some centres not stated) | 4850 nM | – | – |
| COC(=O)C1C(c2ccc(F)cc2)CC2[C@@H](O)CC1N2C (stereo in doubt; 14c) [listing 1 of 2 here] | – | > 42 | – |

| SMILES | IC50 [1] | Ratio [2] | IC50 [3] |
| --- | --- | --- | --- |
| COC(=O)[C@@H]1C2CC[C@H](C[C@@H]1c1ccccc1)N2C.Cl | – | – | Not Active |
| COC(=O)C1C(OC(c2ccc(F)cc2)c2ccc(F)cc2)CC2C[C@@H](O)C1N2C (some centres not stated) | 9560 nM | – | – |
| COC(=O)C1C(c2ccc(Cl)c(Cl)c2)CC2[C@@H](O)CC1N2C (stereo in doubt; 17a) [listing 1 of 2 here] | 1450 nM | – | – |
| COC(=O)C1C(c2ccc(Cl)c(Cl)c2)CC2[C@H](O)CC1N2C (some centres not stated) | 10700 nM | – | – |
| COC(=O)C1C(c2ccccc2)CC2C[C@@H](O)C1N2C (stereo in doubt; 15d) [listing 2 of 2 here] | – | > 43 | – |
| COC(=O)C1C(c2ccc(Cl)c(Cl)c2)CC2[C@@H](O)CC1N2C (stereo in doubt; 14a) [listing 2 of 2 here] | 166 nM | – | – |
| COC(=O)C1C(c2ccccc2)CC2[C@@H](O)CC1N2C (stereo in doubt; 14d) [listing 2 of 2 here] | – | 14 | – |
| COC(=O)[C@H]1[C@@H](c2ccc(F)cc2)C[C@H]2CC[C@H]1N2C (stereo in doubt; 16c) | 1130 nM | – | – |
| COC(=O)C1C(c2ccc(Cl)c(Cl)c2)CC2[C@@H](O)CC1N2C (stereo in doubt; 17a) [listing 2 of 2 here] | – | 238 | – |
| COC(=O)C1=C(c2ccccc2)CC2C[C@@H](O)C1N2C (some centres not stated) | > 10000 nM | 1 | – |
| COC(=O)C1C(c2ccc(F)cc2)CC2C[C@@H](O)C1N2C (stereo in doubt; 15c) [listing 2 of 2 here] | > 10000 nM | – | – |
| COC(=O)C1=C(c2ccc(Cl)c(Cl)c2)CC2[C@@H](O)CC1N2C (some centres not stated) | 3320 nM | 60 | – |
| COC(=O)C1=C(c2ccc(F)cc2)CC2C[C@@H](O)C1N2C (some centres not stated) | > 10000 nM | 1 | – |
| COC(=O)C1C(c2ccc(Cl)c(Cl)c2)CC2C[C@H](O)C1N2C (some centres not stated) | 991 nM | – | – |
| COC(=O)C1C(c2ccc(F)cc2)CC2[C@@H](O)CC1N2C (stereo in doubt; 17c) [listing 2 of 2 here] | 5820 nM | – | – |
| COC(=O)C1C(c2ccc3ccccc3c2)CC2CCC1N2C (stereo in doubt; 13b) | – | 5 | – |
| COC(=O)C1C(c2ccc(F)cc2)CC2[C@@H](O)CC1N2C (stereo in doubt; 14c) [listing 2 of 2 here] | > 20000 nM | – | – |
| COC(=O)C1C(c2ccc3ccccc3c2)CC2[C@@H](O)CC1N2C (stereo in doubt; 14b) [listing 2 of 2 here] | – | 4 | – |
| COC(=O)C1=C(c2ccc(Cl)c(Cl)c2)CC2C[C@H](O)[C@H]1N2C | 1590 nM | 6 | – |
| COC(=O)C1C(c2ccc(Cl)c(Cl)c2)CC2C[C@@H](O)C1N2C (stereo in doubt; 18a) [listing 2 of 2 here] | 1390 nM | – | – |
| COC(=O)[C@@H]1C(c2ccc(Cl)c(Cl)c2)C[C@H]2C[C@@H](O)C1N2C (some centres not stated) | 1220 nM | 1610 | – |
